Experimental data taken from PMC2800315 (Japanese Journal of Clinical Oncology, 2009).

How the values were obtained:
[1] = Pharmacokinetics of RAD001 in blood, Phase I once-daily oral dosing; assay type: in vivo, Japanese patients; details: for CL/F / AUC / Cmax: mean ± SD; for AUC / Cmax / Tmax: human, whole blood, oral; for AUC: AUCτ, 0 to 24 h
Method in brief: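 Adults aged ≥20 years, Japanese, with refractory advanced tumours; strong CYP3A4 inhibitors or inducers excluded. Oral dosing once daily at 2.5, 5 or 10 mg in continuous 28-day cycles. Per cohort: Cmax, tmax, AUC 0–24 h and CL/F. Descriptive statistics, means ± SD.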

advanced solid tumors = assay: Tumor response according to RECIST; assay type: in vivo, Japanese patients
Method in brief: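 Patients had ≥1 measurable lesion and took continuous once-daily oral dosing in 28-day cycles, continued until progression. Tumour assessed by RECIST every 2 months and at study end. Outcomes summarised descriptively.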

[2] = 2.5 mg/day, Day 1, 2.5 mg/day (n = 3)
[3] = 2.5 mg/day, Day 15, 2.5 mg/day (n = 3)
[4] = 5 mg/day, Day 1, 5 mg/day (n = 3)
[5] = 5 mg/day, Day 15, 5 mg/day (n = 3)
[6] = 10 mg/day, Day 1, 10 mg/day (n = 3)

CO[C@H]1C[C@@H]2CC[C@@H](C)[C@@](O)(O2)C(=O)C(=O)N2CCCC[C@H]2C(=O)O[C@H]([C@H](C)C[C@@H]2CC[C@@H](OCCO)[C@H](OC)C2)CC(=O)[C@H](C)/C=C(\C)[C@@H](O)[C@@H](OC)C(=O)[C@H](C)C[C@H](C)/C=C/C=C/C=C/1C [RAD001, everolimus]
CL/F ([1]; Day 15, 2.5 mg/day (n = 3)): 19.1 ± 3.26 L/h
CL/F ([1]; Day 15, 5 mg/day (n = 3)): 9.94 ± 3.21 L/h
CL/F ([1]; Day 15, 10 mg/day (n = 3)): 14.3 ± 2.23 L/h
Time at which Cmax was apparent ([1]; after administration of a single oral dose): 2 h
Time to Cmax ([1]; after oral administration): 1 to 2 h
Increase of Cmax and AUCτ with dose ([1]; day 1, 2.5 to 10 mg): almost dose-proportionally
Exposure (AUCτ) after multiple dosing (day 15) relative to single dose (day 1) ([1]; days 1 and 15): about twice
AUC [1, 2]: 85.2 ± 18.7 ng·h/mL
AUC [1, 3]: 134 ± 24.1 ng·h/mL
Cmax [1, 2]: 15.1 ± 2.48 ng/mL
Cmax [1, 3]: 16.8 ± 1.33 ng/mL
Tmax ([1]; 2.5 mg/day, tmax Median, Day 1, 2.5 mg/day (n = 3)): 1.98 h
Tmax ([1]; 2.5 mg/day, tmax Range, Day 1, 2.5 mg/day (n = 3)): 0.98 to 2 h
Tmax ([1]; 2.5 mg/day, tmax Range, Day 15, 2.5 mg/day (n = 3)): 1 to 1.98 h
AUC [1, 4]: 211 ± 50 ng·h/mL
AUC [1, 5]: 543 ± 189 ng·h/mL
Cmax [1, 4]: 31.5 ± 3.4 ng/mL
Cmax [1, 5]: 57.6 ± 17.6 ng/mL
Tmax ([1]; 5 mg/day, tmax Median, Day 15, 5 mg/day (n = 3)): 1.98 h
Tmax ([1]; 5 mg/day, tmax Range, Day 1, 5 mg/day (n = 3)): 1 to 1.95 h
Tmax ([1]; 5 mg/day, tmax Range, Day 15, 5 mg/day (n = 3)): 1.93 to 1.98 h
AUC [1, 6]: 401 ± 51.6 ng·h/mL
Cmax [1, 6]: 49.4 ± 14.8 ng/mL
Cmax ([1]; 10 mg/day, Day 15, 10 mg/day (n = 3)): 65.9 ± 1.4 ng/mL
Tmax ([1]; 10 mg/day, tmax Median, Day 1, 10 mg/day (n = 3)): 2 h
Tmax ([1]; 10 mg/day, tmax Median, Day 15, 10 mg/day (n = 3)): 2.02 h
Tmax ([1]; 10 mg/day, tmax Range, Day 1, 10 mg/day (n = 3)): 1.92 to 2 h
Tmax ([1]; 10 mg/day, tmax Range, Day 15, 10 mg/day (n = 3)): 2 to 2.2 h
Time to steady state (Cmin) ([1]; repeated once-daily oral dosing): ~8 days
Patients with marked tumor shrinkage (advanced solid tumors; daily dose of 10 mg, esophageal and gastric cancer): two of three
Duration of partial response (advanced solid tumors; patient with gastric adenocarcinoma and liver metastases, 10 mg/day): > 4 months
